The values below come from publication PMC8486219 (Cancer Science, 2021).

One data set concerns MDA‐MB‐231 cells. Put plainly: Real-time cell migration assay. Format: cell-based, human. To be noted: 2 h pretreatment, 1 µM TH1902 or 2 µM docetaxel, monitored 12 h. In a few lines: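 MDA-MB-231 cells were transfected 24 h with scrambled or SORT1 siRNA, then pretreated 2 h with or without compound. Cells (25 000/well) were seeded serum-free into xCELLigence CIM plates (8 µm pores, underside gelatin-coated 0.15%, 1 h, 37°C), with serum-free medium below. After 30 min adhesion, impedance (Cell Index) was read hourly for 12 h. Duplicate wells, two experiments; one-way ANOVA with Dunnett at 10 h.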

Data set [1] is described as follows: Preliminary pharmacokinetics after i.v. bolus. In kind it is in vivo, mouse. To be noted: CD-1 mice, single i.v. bolus TH1902 50 mg/kg.
A further data set relates to MDA‐MB‐231 xenograft. The data set is described as follows: MDA-MB-231 xenograft, intravenous treatment. In kind it is in vivo, mouse.
Another data set relates to MDA‐MB‐231‐Luc xenograft. The data set is described as follows: MDA-MB-231-Luc xenograft, intraperitoneal treatment. In kind it is in vivo, mouse. As to conditions: i.p. docetaxel 15 mg/kg/wk (MTD), five cycles, CD-1 nude mice, bioluminescence. Summed up: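 MDA-MB-231-Luc cells (5 × 10^6 in HBSS) were injected s.c. into the right flank of female CD-1 nude mice under isoflurane. At ~100 mm3, mice received weekly i.p. vehicle, docetaxel 15 mg/kg, or test compound 50 mg/kg for five cycles. Tumor bioluminescence was monitored and expressed relative to each mouse's day-0 post-treatment value, as mean ± SEM (six mice/group).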

In another data set the test system is PD‐L1‐positive TNBC. To be noted: phase 1b trial of 32 patients with PD-L1-positive TNBC; cited from earlier work.

With `CC(=O)O[C@@]12CO[C@@H]1C[C@H](O)[C@@]1(C)C(=O)[C@H](O)C3=C(C)[C@@H](OC(=O)[C@H](O)[C@@H](NC(=O)OC(C)(C)C)c4ccccc4)C[C@@](O)([C@@H](OC(=O)c4ccccc4)[C@H]21)C3(C)C` [docetaxel], in the data set with MDA‐MB‐231 cells, the “Effect on cell migration (in words)” value is “inhibit cell migration”. For the same molecule, the “free docetaxel exposure, fold lower than TH1902-associated docetaxel in plasma” value in data set [1] is on record as “approximately 37 fold”. Moreover, in data set [1] (plasma, UPLC/MS), the “AUC of free (released) docetaxel after TH1902 dosing” value stood at 15.5 µM·h and the “Cmax of free (released) docetaxel after TH1902 dosing” value worked out at 7 µM. Besides, the “Tumor growth at a quarter of the MTD (in words)” value with MDA‐MB‐231 xenograft (i.v. docetaxel 3.75 mg/kg or TH1902 8.75 mg/kg, n = 6 mice/group) is “unaffected”. The “Restart of tumor growth” value in the data set on MDA‐MB‐231 xenograft (i.v. docetaxel 15 mg/kg/wk (MTD), three injections, n = 5 mice/group) was 50 days. In addition, the “Start of tumor relapse” value with MDA‐MB‐231‐Luc xenograft was determined as 46 days.
In the case of “Pembrolizumab: monoclonal anti‐PD‐1 antibody”, in the data set on PD‐L1‐positive TNBC, the response rate is listed as 18.5%.
